Assay results gathered from unrelated publications.
Each line is one published result; the experiments were not run side by side.

SMILES | assay | system | conditions | quantity | value
Cc1[nH]c(C)c(S(=O)(=O)Nc2ccc(S(F)(F)(F)(F)F)c(Cl)c2)c1C(=O)N1CCC(F)(F)C1 | metabolic stability | mouse, liver microsomes | – | microsomal CLint | 25.4 µL/min/mg
Cl.Cn1c(=O)n(CCCCN2CCC3(CC2)OCc2ccccc23)c2ccccc21 | – | male Sprague-Dawley rat, plasma | intravenous, 5 mg/kg | Vd | 8.4 L/kg
O=C1NC2(CCC2)C(=O)N1c1ccc(F)c(C(F)(F)F)c1 | metabolic stability | mouse, liver microsomes | – | microsomal CLint | 42 µL/min/mg
NCCOCC(=O)N1CCCC(C(=O)NCc2nc(-c3ccc(-c4ccc(F)cc4)cc3)cs2)C1 (stereo not drawn) | – | rat, plasma | intravenous, 1 mg/kg | Vd | 26 L/kg
CC1(CC(F)(F)F)NC(=O)N(c2ccc(F)c(C(F)(F)F)c2)C1=O (stereo not drawn) | metabolic stability | mouse, liver microsomes | – | microsomal CLint | < 7 µL/min/mg
C/C=C1/CN2CC[C@@]34c5cc(O)ccc5N(C)[C@]35OC[C@@]4(C(=O)OC)[C@H]1C[C@H]25 | – | male Sprague-Dawley rat, plasma | intravenous, 1 mg/kg | Vd | 10.2 L/kg
Cc1[nH]c(C)c(S(=O)(=O)Nc2ccc(S(=O)(=O)F)c(Cl)c2)c1C(=O)N1CCC(F)(F)C1 | metabolic stability | mouse, liver microsomes | – | microsomal CLint | 21.8 µL/min/mg
CC[C@H](C)CCCCC(=O)N[C@@H](CCN)C(=O)N[C@H](C(=O)N[C@@H](CCN)C(=O)N[C@H]1CCNC(=O)[C@H]([C@@H](C)O)NC(=O)[C@H](CCN)NC(=O)[C@H](CCN)NC(=O)[C@H](CC(C)C)NC(=O)[C@@H](CC(C)C)NC(=O)[C@H](CCN)NC1=O)[C@@H](C)O | – | male Sprague-Dawley rat, plasma | intravenous, 5 mg/kg | Vd | 0.736 L/kg
CC(C)CC(=O)OC[C@H]1O[C@@](C#N)(c2ccc3c(N)ncnn23)[C@H](O)[C@@H]1O | metabolic stability | mouse, hepatocytes | 5 µM | hepatocyte CLint | > 318 µL/min/10⁶ cells
